Where two headings read alike, the source gives them in different places. Peptide text beside a SMILES is read from it. * marks the point of attachment. Cbz = O=C(OCc1ccccc1)*; CH2F = FC*

The subject of one experiment is caspase-8 wild-type. As to the kind of experiment: differential scanning fluorimetry thermal stability. The class given is binding. The settings on record: DSF; for TM Values, Wild Type: zinc salts at 50 μM. (DSF heats the sample and reads unfolding from a dye or from intrinsic fluorescence.)
A further experiment has as its system caspase-8 C360A. The experiment is described as above. Type of experiment: binding. Particulars: DSF; for TM Values, C360A: zinc salts at 50 μM; for effect on Tm of caspase-8 C360A: incubation with other metals.
Experiment [1] has as its target T1, caspase-8 (Homo sapiens, UniProt Q14790). As to the kind of experiment: caspase-8 cleavage of fluorogenic tetrapeptide substrate LEHD-AMC. Type of experiment: biochemical.
Experiment [2] deals with T1, caspase-8. Description: caspase-8 cleavage of procaspase-7. The class given is biochemical. Particulars: metal panel.
The target in experiment [3] is T2, caspase-3 (Homo sapiens, UniProt P42574).
T2 sequence (P42574 29-175 limits assumed): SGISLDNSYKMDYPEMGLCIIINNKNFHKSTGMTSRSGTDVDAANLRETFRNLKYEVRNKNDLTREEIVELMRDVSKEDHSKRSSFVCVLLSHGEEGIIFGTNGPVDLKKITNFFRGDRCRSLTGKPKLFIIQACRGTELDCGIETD
T2 sequence (P42574 176-277 limits assumed): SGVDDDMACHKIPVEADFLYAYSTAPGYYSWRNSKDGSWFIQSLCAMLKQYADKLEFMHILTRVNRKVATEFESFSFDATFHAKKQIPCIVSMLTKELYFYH
As to the kind of experiment: caspase-3 cleavage of protein substrates PAK2 and PARP, metal panel. The class given is biochemical.

Experiment [4] has as its target T3, caspase-7 (Homo sapiens, UniProt P55210).
T3 sequence (P55210 24-198 limits assumed): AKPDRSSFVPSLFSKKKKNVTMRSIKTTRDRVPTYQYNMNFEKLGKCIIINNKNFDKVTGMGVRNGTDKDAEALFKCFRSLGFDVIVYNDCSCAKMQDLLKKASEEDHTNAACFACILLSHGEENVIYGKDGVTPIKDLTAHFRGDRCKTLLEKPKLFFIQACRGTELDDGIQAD
T3 sequence (P55210 207-303 limits assumed): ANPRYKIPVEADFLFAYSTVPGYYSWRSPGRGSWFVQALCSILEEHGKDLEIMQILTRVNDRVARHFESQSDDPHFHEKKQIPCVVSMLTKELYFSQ
As to the kind of experiment: caspase-7 cleavage of protein substrate PAK2, metal panel. Type of experiment: biochemical.

In experiment [5] the target is T2, caspase-3. As to the kind of experiment: caspase-3 cleavage of fluorogenic tetrapeptide substrate DEVD-AMC. Type of experiment: biochemical.
For experiment [6], the target named is T3, caspase-7. Description: caspase-7 cleavage of fluorogenic tetrapeptide substrate DEVD-AMC. Type of experiment: biochemical.
The conditions of experiment [7]: read-out: KD for zinc; cited from earlier work.
Experiment [8] has as its target T4, caspase-6 (Homo sapiens, UniProt P55212).
T4 sequence (P55212 24-179 limits assumed): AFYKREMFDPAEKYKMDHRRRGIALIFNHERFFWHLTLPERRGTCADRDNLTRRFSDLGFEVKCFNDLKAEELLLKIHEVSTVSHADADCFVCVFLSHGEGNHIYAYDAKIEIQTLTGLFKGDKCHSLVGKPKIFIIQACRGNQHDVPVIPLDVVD
T4 sequence (P55212 194-293 limits assumed): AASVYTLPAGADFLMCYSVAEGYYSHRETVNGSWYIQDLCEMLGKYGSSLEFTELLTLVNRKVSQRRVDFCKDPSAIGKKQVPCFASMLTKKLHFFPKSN
The settings on record: read-out: IC50 (unbuffered); cited from earlier work.

Experiment [9] addresses T1, caspase-8. As to the kind of experiment: size exclusion chromatography of caspase-8 oligomeric state. Particulars: SEC after incubation. The gist of the method: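 Oligomeric state of caspase-8 was resolved by size-exclusion chromatography into dimer and monomer peaks. Protein was run alone, after incubation with zVAD-FMK, or after inhibitor incubation followed by increasing zinc. Peak fractions were quantified as mean ± SEM from three experiments on three separate days.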

Experiment [10] addresses T2, caspase-3. Description: Fluozin-3 competition zinc affinity. The settings on record: competition with Fluozin-3. Type of experiment: binding. The gist of the method: (§1)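 Caspase titrated into reactions holding a constant amount of zinc and the fluorescent zinc indicator Fluozin-3. Each reaction was left to reach equilibrium, then Fluozin-3 fluorescence was read, with signal falling as caspase competed for zinc. Mean ± SEM from three experiments on three separate days.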

Experiment [11] has as its target T4, caspase-6. As to the kind of experiment: caspase-6 cleavage of preferred fluorogenic tetrapeptide substrate. The class given is biochemical.
Experiment [12] has as its target T4, caspase-6. As to the kind of experiment: Fluozin-3 competition zinc affinity. The class given is binding. The settings on record: competition with Fluozin-3. The method in brief:
as §1

Experiment [13] addresses T2, caspase-3. As to the kind of experiment: zincon colorimetric zinc-binding stoichiometry. Particulars: zincon absorbance at 620 nm. The method in brief: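 Caspase-3 and -7 were tested alone or with the active site occupied by zVAD; caspase-8 wild type and C360A were also tested. Mean ± SEM from three experiments on three separate days.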
Experiment [14] addresses T1, caspase-8. Description: Fluozin-3 competition zinc affinity. Particulars: competition with Fluozin-3. Type of experiment: binding. The gist of the method:
as §1

The target of experiment [15] is T2, caspase-3. Particulars: cited from earlier work.
Experiment [16] has as its system caspase-7 variant H131A/C171A. As to the kind of experiment: activity of caspase-7 variant in absence and presence of ZnCl2. The class given is biochemical. Particulars: presence vs absence of ZnCl2.
The mark [17] stands for this setting: metal panel, peptide substrate DEVD-AMC.
[18] abbreviates: panel of biologically relevant metals.
Where [19] appears, read: read-out: IC50 Values Unbuffered, total zinc, no zinc buffer, 10 nM caspase.
Setting [20] is: zinc buffered (NTA), mixed model of inhibition, global fit.

T1 sequence (Q14790 217-374 limits assumed): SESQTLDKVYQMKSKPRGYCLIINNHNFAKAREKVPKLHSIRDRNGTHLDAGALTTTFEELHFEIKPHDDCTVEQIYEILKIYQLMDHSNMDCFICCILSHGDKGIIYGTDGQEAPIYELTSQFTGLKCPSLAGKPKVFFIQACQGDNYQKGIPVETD
T1 sequence (Q14790 385-479 limits assumed): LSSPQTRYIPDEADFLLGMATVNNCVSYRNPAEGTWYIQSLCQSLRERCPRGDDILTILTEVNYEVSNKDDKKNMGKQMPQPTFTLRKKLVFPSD

`CC[C@H](C)[C@H](NC(C)=O)C(=O)N[C@@H](CCC(=O)O)C(=O)N[C@H](C(=O)N[C@H](C=O)CC(=O)O)[C@@H](C)O` [Ac-IETD-CHO, acetyl-Ile-Glu-Thr-Asp-aldehyde, reference compound] (Ac-IETD-aldehyde): in the experiment on caspase-8 wild-type, the Tm increase was 27 °C and the “TM Values, Wild Type” value stood at 75.5 ± 0.3 °C. Besides, the “TM Values, C360A” value with caspase-8 C360A was 46.4 ± 0.2 °C.
With `[Cd]` [Cadmium, cadmium], the activity remained on caspase-8 [1] (metal panel, peptide substrate LEHD-AMC) was determined as 12%; at caspase-3 [5] (setting [17]) it was 39%; at caspase-7 [6] (setting [17]), 84%. On caspase-8 [2], the “effect on cleavage of procaspase-7 (C186A)” value (shortened to “effect on cleavage … (C186A)”) is “minor impact”. Moreover, on caspase-3 [3], the “effect on cleavage of protein substrate PARP” value was “inhibitory effect”. At caspase-7 [4], the “effect on cleavage of protein substrate PAK2” value is reported as “had an inhibitory effect”.
`[Cu]` [Copper, copper]: the “effect on cleavage … (C186A)” value on caspase-8 [2] is given as “minor impact”. The “effect on cleavage of protein substrate PAK2” value at caspase-3 [3] is reported as “did not observe”. Also, the “effect on Tm of caspase-8 C360A” value with caspase-8 C360A was “failed to significantly alter”.
As for `COc1ccc(N(CC(=O)O)CC(=O)O)c(OCCOc2cc(-c3c4cc(F)c(=O)cc-4oc4cc(O)c(F)cc34)ccc2NCC(=O)O)c1` [Fluozin-3], the Kd (as a rule, the free concentration of one partner at which half of the binding sites on the other are occupied at equilibrium, for simple one-to-one binding) in [7] is 15 nM.
Consider `[Zn+2]` [Zinc, zinc], for which the IC50 – broadly, the concentration at which inhibition is half-maximal – at caspase-6 [8] is 4500 nM; at caspase-8 [1] (setting [19]), 367 ± 38 nM; on caspase-6 [11] (setting [19]), 4530 ± 1100 nM; on caspase-3 [5] (setting [19]), 104 ± 26 nM; at caspase-7 [6] (setting [19]), 1580 ± 750 nM. For the same compound, the “caspase-8 eluting as dimer” value on caspase-8 [9] is 10%. In addition, the “caspase-8 eluting as monomer” value on caspase-8 [9] is recorded as 90%. Further, the “zinc affinity (KD via Cheng-Prusoff)” value on caspase-3 [10], on caspase-6 [12] and on caspase-8 [14] was “low nanomolar affinity” in each case. Also, the “effect on peptide substrate cleavage” value on caspase-8 [1] (setting [18]), on caspase-3 [5] (setting [18]) and on caspase-7 [6] (setting [18]) was “inhibited” in each case. Further, the Ki – broadly, a measure of affinity in units of concentration, obtained from inhibition or displacement – on caspase-8 [1] (setting [20]) worked out at 4.3 nM; at caspase-6 [11] (zinc buffered (NTA), assumed noncompetitive), 2.6 nM; on caspase-3 [5] (setting [20]), 6.9 nM; at caspase-7 [6] (zinc buffered (citrate), mixed model of inhibition, global fit), 76.1 nM. For the same compound, the “effect on cleavage … (C186A)” value at caspase-8 [2] is given as “significant impact”. Moreover, the “zincs bound per caspase monomer (stoichiometry)” value on caspase-3 [13] was “three”. The “effect on cleavage of protein substrate PARP” value at caspase-3 [3] was “inhibitory effect”. Besides, in the experiment on caspase-8 C360A, the “destabilization of caspase-8 C360A (Tm decrease)” value is 5 °C. For the same compound, at caspase-3 [15], the “zinc concentration at which caspase-3 is inhibited” value is reported as at least 1.7 nM.
In the case of `O=C(O)c1ccccc1NN=C(N=Nc1cc(S(=O)(=O)O)ccc1O)c1ccccc1` [Zincon], the equilibrium dissociation constant (Kd) in experiment [7] is 12000 nM.
Regarding `[Cl-].[Cl-].[Zn+2]` [ZnCl2], the “inhibition of variant activity” value in [16] is given as “inhibited by zinc in a similar fashion to wild-type”. Moreover, in the experiment on caspase-8 wild-type, the “destabilization of caspase-8 (Tm decrease)” value is “approximately 3 °C” and the “TM Values, Wild Type” value came out at 44.5 ± 0.4 °C. Further, the “effect on cleavage of protein substrate PAK2” value at caspase-3 [3] is listed as “completely inhibited”. Besides, in the experiment on caspase-8 C360A, the “destabilization of caspase-8 C360A (Tm decrease)” value came to 5 °C and the “TM Values, C360A” value is 41.5 ± 0.9 °C. Besides, the “effect on cleavage of protein substrate PAK2” value at caspase-7 [4] is “inhibited”.
Regarding `O=S(=O)([O-])[O-].[Zn+2]` [ZnSO4], in the experiment on caspase-8 wild-type, the “destabilization of caspase-8 (Tm decrease)” value was “approximately 3 °C” and the “TM Values, Wild Type” value came to 44.8 ± 0.3 °C. For the same compound, the “effect on cleavage of protein substrate PAK2” value at caspase-3 [3] is given as “completely inhibited”. Further, in the experiment on caspase-8 C360A, the “destabilization of caspase-8 C360A (Tm decrease)” value is 5 °C and the “TM Values, C360A” value came to 41.6 ± 0.6 °C. The “effect on cleavage of protein substrate PAK2” value at caspase-7 [4] is recorded as “inhibited”.
Regarding `[Ca+2]` [calcium], in the experiment with caspase-8 C360A, the “effect on Tm of caspase-8 C360A” value is “failed to significantly alter”.
In the case of `[Co]` [cobalt], the “effect on cleavage of protein substrate PAK2” value at caspase-3 [3] was “did not observe”.
`[Fe]` [iron]: in the experiment with caspase-8 C360A, the “effect on Tm of caspase-8 C360A” value is reported as “failed to significantly alter”.
`CC(NC(=O)C(NC(=O)OCc1ccccc1)C(C)C)C(=O)NC(CC(=O)O)C(=O)CF` (stereo not drawn) [zVAD-FMK, carbobenzoxy-Val-Ala-Asp-fluoromethylketone, reference compound] (Cbz-Val-Ala-Asp-CH2F; configuration not given here): at caspase-8 [9], the “caspase-8 eluting as dimer” value is given as 63% and the “caspase-8 eluting as monomer” value is given as 37%. The “inhibition of caspase activity” value against caspase-3 [5] (two-hour incubation) is on record as “completely inhibited”. Besides, the “inhibition of caspase activity” value at caspase-7 [6] (two-hour incubation) was “completely inhibited”.
